Screening results as filed in PubChem BioAssay.
PAFAH2 FP inh: inhibitors of human PAFAH2 | recombinant PAFAH2, FP-rhodamine activity probe, fluorescence polarization | inhibition, % at 3.39 µM | 340,000 tested, 0.99% active | AID 492956;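 active = inhibition above the mean over all tested compounds plus 3 SD, cut at about 30% in these data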;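 note: inhibitors block probe labeling of enzyme so polarization drops; 0% = enzyme with DMSO and 100% = wells lacking PAFAH2 protein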
PAFAH1B3 inh: inhibitors of human PAFAH1B3. AID 492972. 340,000 tested, 0.28% active. inhibition, % at 3.39 µM. recombinant PAFAH1B3, FP-rhodamine probe, fluorescence polarization;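 active = inhibition above the screen-wide average of all tested compounds plus 3 SD, cut at about 25% in these data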;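 note: 0% = enzyme with DMSO only and 100% = wells lacking PAFAH1B3 protein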
Apaf1 inhib: human Apaf-1 inhibition; inhibition, % at 20 µM; reconstituted apoptosome caspase-3 activity, DEVD-Rh110 fluorescence; AID 489030; 330,000 tested, 0.71% active; O14727; active = inhibition of at least 40% at 20 µM;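 note: plate controls were DMSO wells for no effect and DEVD-CHO caspase inhibitor wells for full effect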
Target sequence (O14727 whole entry, looked up): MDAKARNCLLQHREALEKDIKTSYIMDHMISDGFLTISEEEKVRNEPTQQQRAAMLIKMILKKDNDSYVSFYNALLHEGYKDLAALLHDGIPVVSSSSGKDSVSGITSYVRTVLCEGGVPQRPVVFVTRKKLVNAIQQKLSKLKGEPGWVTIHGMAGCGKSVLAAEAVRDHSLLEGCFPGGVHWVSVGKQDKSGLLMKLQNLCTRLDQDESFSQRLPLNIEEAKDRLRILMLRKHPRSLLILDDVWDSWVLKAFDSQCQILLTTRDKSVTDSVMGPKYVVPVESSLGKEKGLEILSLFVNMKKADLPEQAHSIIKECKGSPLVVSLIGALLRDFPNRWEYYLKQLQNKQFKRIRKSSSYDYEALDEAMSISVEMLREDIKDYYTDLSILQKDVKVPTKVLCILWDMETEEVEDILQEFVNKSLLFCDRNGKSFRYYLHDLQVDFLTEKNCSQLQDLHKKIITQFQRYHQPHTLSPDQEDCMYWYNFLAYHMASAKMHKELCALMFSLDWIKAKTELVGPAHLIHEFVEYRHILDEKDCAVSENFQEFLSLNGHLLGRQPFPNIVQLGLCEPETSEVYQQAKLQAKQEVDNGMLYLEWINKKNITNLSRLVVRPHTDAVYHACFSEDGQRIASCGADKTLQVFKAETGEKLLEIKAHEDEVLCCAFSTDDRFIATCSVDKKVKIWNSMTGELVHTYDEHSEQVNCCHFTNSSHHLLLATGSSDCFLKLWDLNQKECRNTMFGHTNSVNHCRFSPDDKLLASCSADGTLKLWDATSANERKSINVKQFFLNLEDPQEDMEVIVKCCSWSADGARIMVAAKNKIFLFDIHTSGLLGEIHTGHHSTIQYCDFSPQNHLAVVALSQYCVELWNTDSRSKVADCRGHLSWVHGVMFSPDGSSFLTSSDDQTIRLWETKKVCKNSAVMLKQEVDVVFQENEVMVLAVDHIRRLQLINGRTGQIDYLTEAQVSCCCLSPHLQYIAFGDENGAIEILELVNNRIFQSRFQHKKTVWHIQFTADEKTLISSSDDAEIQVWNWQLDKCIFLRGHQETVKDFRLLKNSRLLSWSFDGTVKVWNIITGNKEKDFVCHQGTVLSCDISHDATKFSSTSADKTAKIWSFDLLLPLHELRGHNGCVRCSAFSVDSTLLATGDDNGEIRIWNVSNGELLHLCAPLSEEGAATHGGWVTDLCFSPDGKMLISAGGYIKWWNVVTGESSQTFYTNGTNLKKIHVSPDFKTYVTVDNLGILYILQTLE
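Material: cell-free apoptosome with Apaf-1, procaspase-3 and caspase-9; Buffer or medium: Hepes pH 7.5 with detergent and BSA; Reagent: cytochrome c trigger plus (Z-DEVD)2-Rh110 caspase-3 substrate; Times: compound with Apaf-1, dATP, procaspase-3 30 min, then 50 min reaction, room temperature; Technique: Rh110 fluorescence intensity.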
PAFAH1B2 inh: inhibitors of human PAFAH1B2; recombinant PAFAH1B2, FP-rhodamine activity probe, fluorescence polarization; 340,000 tested, 1.2% active; inhibition, % at 3.39 µM; P68402;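 active = inhibition above the mean of all tested compounds plus 3 SD, cut at about 24% in these data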;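 note: 0% = enzyme with DMSO and 100% = wells lacking PAFAH1B2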
pPAFAH FP inh: inhibitors of human plasma PAF acetylhydrolase (pPAFAH). 330,000 tested, 1.5% active. Q13093. AID 463082. recombinant pPAFAH, FP-rhodamine probe fluorescence polarization. inhibition, % at 3.39 µM;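 active = inhibition above the mean inhibition across the screen plus 3 SD, cut at about 25% in these data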;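 note: inhibitors block binding of the rhodamine activity-based probe so polarization drops; 0% = enzyme with DMSO and 100% = wells lacking pPAFAH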
PAFAH2 FP conf: confirmation of human PAFAH2 inhibitors | shares compounds with PAFAH2 FP inh | recombinant PAFAH2, FP-rhodamine activity probe, fluorescence polarization | inhibition, % at 3.39 µM | 2,300 tested, 65% active;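 active = mean inhibition over three repeats above a set limit taken from the earlier primary screen, cut at about 30% in these data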;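 note: inhibitor blocks binding of rhodamine activity probe so polarization falls; 0% = enzyme with DMSO and 100% = wells lacking PAFAH2 protein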
Starred values were filed as active, the others as inactive; . = no result shown. A selection: hits, their analogues and other compounds. The true share with any hit is near 3.1%.

SMILES	PAFAH2 FP inh	PAFAH1B3 inh	Apaf1 inhib	PAFAH1B2 inh	pPAFAH FP inh	PAFAH2 FP conf
O=CNc1ccccc1	3	-2	10	3	0	.
O=C(COC(=O)c1cc(S(=O)(=O)N2CCOCC2)ccc1O)Nc1ccc2c(c1)OCO2	42*	3	-9	3	3	32*
O=C(COC(=O)c1ccccc1)Nc1ccccc1Br	36*	-7	1	-2	10	25
COc1ccccc1C(CNC(=O)c1oc2ccccc2c1C)N1CCCC1 (stereo not drawn)	-10	-2	21	-1	4	.
Cc1cnc(C(=O)OCC(=O)NC2CCCC(C)C2C)cn1 (stereo not drawn)	0	5	-7	5	4	.
O=C(O)C1Nc2c(C(=O)N3CCOCC3)cccc2C2C=CCC12 (stereo not drawn)	23	1	13	7	20	.
CC(C)Oc1ccc(C(=O)OCC(=O)N2CCCc3ccccc32)cc1	22	1	15	1	4	.
CCOc1ncccc1C(=O)OCC(=O)c1ccc(Br)s1	50*	2	13	1	12	35*
O=C(COC(=O)c1ccc(O)cc1)NC(c1ccccc1)c1ccccc1	46*	1	12	10	17	36*
O=C(CNC(=S)N(CCCN1CCOCC1)Cc1cccs1)NCc1ccccc1Cl	47*	6	8	-1	5	31*
COc1ccc(C(=O)O/N=C(/C)c2cccs2)cc1	64*	5	3	2	20	55*
Cc1ccccc1NC(=O)COC(=O)c1ccc2c(c1)OCCO2	58*	2	3	2	.	52*
COc1ccc(/C=C/C(=O)OCC(=O)NCc2ccco2)c(OC)c1	74*	-1	-4	1	13	69*
Cc1ccccc1NC(=O)Cc1nnc(SCC(=O)NC2=NCCS2)n1C	2	2	-3	0	4	.
COc1ccc(C(=O)NCC(=O)OCC(=O)NC2CCCCCC2)cc1OC	4	4	11	10	-7	.
O=C(OCC(=O)N1CCCc2ccccc21)c1cc(S(=O)(=O)N2CCOCC2)ccc1O	73*	-3	-1	5	6	63*
CC1CC1C(=O)OCC(=O)Nc1ccc(Cl)cn1 (stereo not drawn)	47*	-1	-10	-6	9	39*
CCOc1ncccc1C(=O)OCC(=O)Nc1cc(S(=O)(=O)N2CCOCC2)ccc1Cl	44*	2	1	-3	14	39*
C/C(=N\NC(=O)c1ccncc1)c1cccc(NC(=O)c2ccc(Cl)s2)c1	0	-1	-6	1	.	.
O=c1cc(-c2ccccc2)[nH]n1-c1nc2ccccc2s1	42*	17	13	3	15	47*
CC(O)c1nc2ccccc2n1Cc1ccccc1 (stereo not drawn)	6	11	-2	0	2	.
Cc1ccc(N=C(NOC(=O)c2ccccc2)c2nonc2N)c(C)c1	68*	-7	25	-1	5	67*
Cc1ccn2c(c1)nc(=O)c1cc(S(=O)(=O)N3CCOCC3)ccc12	8	-2	3	-4	1	.
O=C(O)CCC(=O)Nc1ccc(C(=O)OCC(=O)c2ccc(Cl)cc2)cc1	42*	7	6	4	3	28
COc1ccc(C(=O)OCC(=O)NCc2ccco2)cc1S(=O)(=O)N1CCN(c2cccc(Cl)c2)CC1	32*	9	18	0	15	35*
SMILES	PAFAH2 FP inh	PAFAH1B3 inh	Apaf1 inhib	PAFAH1B2 inh	pPAFAH FP inh	PAFAH2 FP conf
O=C(NCCc1ccc(Cl)cc1)C1CCC(=O)N(C2CCCCCC2)C1 (stereo not drawn)	3	5	-4	3	2	.
N#CCC(=O)Nc1ccc(C(=O)OCC(=O)NNC(=O)c2ccc(Cl)cc2)cc1	16	-6	3	3	12	.
NS(=O)(=O)c1ccc(O)c(NC(=O)c2ccc([N+](=O)[O-])cc2)c1	31*	4	-1	-3	6	29
C[C@H](NC(=O)c1cccc([N+](=O)[O-])c1)C(=O)OCC(=O)c1ccccc1Br	1	12	-9	-3	9	.
COc1ccccc1C(=O)NC(=O)COC(=O)CCS(=O)(=O)c1ccc(C)cc1	0	2	3	4	5	.
O=C(NN=C1CCCC1)c1ccc(Cl)cc1	0	2	9	4	-6	.
Cc1cc(C(=O)N2CCN(Cc3ccccc3)CC2)ccc1[N+](=O)[O-]	119*	10	3	-2	-6	2
Cc1cc(C)cc(NC(=O)COC(=O)CC2CCCC2)c1	80*	4	5	4	24	66*
CSc1ccc(/C=C/C(=O)OCC(=O)NC2CC2)cc1	57*	1	5	0	3	48*
CC(C)C(Cl)=NOC(=O)Nc1ccc(S(N)(=O)=O)cc1	47*	6	.	8	.	39*
Cc1ccc(C(=O)O/N=C(/c2nonc2N)N(C)C)cc1	51*	8	8	0	21	41*
O=C(c1cc(-c2ccc(Cl)cc2Cl)on1)N1CCN(C(=O)c2ccco2)CC1	65*	-4	8	1	9	41*
C=CCSC1=N/C(=C\c2sccc2C)C(=O)S1	7	5	9	0	1	.
COCCN(C(=O)c1snc(C(N)=O)c1N)C(C(=O)NC1CCCCC1)c1ccc(OC)c(OC)c1 (stereo not drawn)	-2	8	4	-4	0	.
CSc1ncccc1C(=O)OCC(=O)Nc1ccc(Cl)cn1	4	1	-7	3	4	.
C#CCOCCOCCOCCNc1nc(N2CCN(C(=O)[C@H](CCCCN)n3cc(CN)nn3)CC2)nc(N2CCN(C(=O)[C@H](CCCCN)n3cc([C@@H](N)CC(N)=O)nn3)CC2)n1	6	-2	.	6	.	.
Cc1ccc(S(=O)(=O)N2CCN(c3ccc4nnc(-c5ccccc5)n4n3)CC2)cc1	7	7	.	9	.	.
O=C(NNC(=O)c1cc(Cl)ccc1O)c1cccs1	77*	9	8	5	8	73*
Cc1ccc(NC(=O)COC(=O)c2cccnc2Cl)cc1S(=O)(=O)N1CCCCC1	53*	16	-2	5	4	34*
O=S(=O)(c1cccc(C(F)(F)F)c1)N1CCN(CC(O)COCc2ccccc2)CC1 (stereo not drawn)	-2	-1	9	0	-4	.
COc1ccc2nc3cc(Cl)ccc3c(Nc3ccc(O)c(CN4CCN(C)CC4)c3)c2c1	1	10	.	2	.	.
Cc1ccc(C(=O)OCC(=O)NC2CCCCCC2)c(C)c1	86*	4	8	2	.	78*
O=C(NNC(=O)c1ccc(Br)s1)c1cccc(Cl)c1	-1	3	-1	5	3	.
